Laboratory results: ChEMBL document CHEMBL1944580, “Synthesis of novel sulfonamide-1,2,4-triazoles, 1,3,4-thiadiazoles and 1,3,4-oxadiazoles, as potential antibacterial and antifungal agents. Biological evaluation and conformational analysis studies” (2012)
≈ marks a conversion by molar mass, not a printed value.

How the values were obtained:
[1] = tested on: Staphylococcus aureus; assay: Antibacterial activity against Staphylococcus aureus ATCC 6538 after 24 hrs by micro dilution method; format: functional; conditions: ATCC 6538, 24 h
How it was run: (§1)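 Microdilution MIC in 96-well plates. Bacterial suspensions adjusted in sterile saline to 1.0 × 10^5 CFU/ml, giving 1.0 × 10^4 cfu per well in LB broth. Compounds tested at up to 1 mg/ml. Plates incubated 24 h. MIC taken as the lowest concentration with no visible growth under a binocular microscope. OD at 655 nm was also read against a blank and the positive control. Streptomycin and ampicillin were the positive controls.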

[2] = tested on: Bacillus cereus; assay: Antibacterial activity against Bacillus cereus clinical isolate after 24 hrs by micro dilution method; format: functional; how it was run: as §1
[3] = tested on: Micrococcus flavus; assay: Antibacterial activity against Micrococcus flavus ATCC 10240 after 24 hrs by micro dilution method; format: functional; conditions: ATCC 10240, 24 h; how it was run: as §1
[4] = tested on: Listeria monocytogenes; assay: Antibacterial activity against Listeria monocytogenes NCTC 7973 after 24 hrs by micro dilution method; format: functional; conditions: NCTC 7973, 24 h; how it was run: as §1
[5] = tested on: Pseudomonas aeruginosa; assay: Antibacterial activity against Pseudomonas aeruginosa ATCC 27853 after 24 hrs by micro dilution method; format: functional; conditions: ATCC 27853, 24 h; how it was run: as §1
[6] = tested on: Enterobacter cloacae; assay: Antibacterial activity against Enterobacter cloacae human isolate after 24 hrs by micro dilution method; format: functional; how it was run: as §1
[7] = tested on: Salmonella typhimurium; assay: Antibacterial activity against Salmonella Typhimurium ATCC 13311 after 24 hrs by micro dilution method; format: functional, Salmonella enterica subsp. enterica serovar Typhimurium; conditions: Salmonella enterica, ATCC 13311, 24 h; how it was run: as §1
[8] = tested on: Escherichia coli; assay: Antibacterial activity against Escherichia coli ATCC 35210 after 24 hrs by micro dilution method; format: functional; conditions: ATCC 35210, 24 h; how it was run: as §1
[9] = tested on: Staphylococcus aureus; assay: Antibacterial activity against Staphylococcus aureus ATCC 6538 treated for 24 hrs followed by sub-cultivated for 72 hrs by micro dilution method; format: functional
How it was run: (§2)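 2 µl from each well was serially subcultured into 100 µl fresh broth per well and incubated a further 72 h. MBC is the lowest concentration with no visible growth, taken as 99.5% killing of the original inoculum. Streptomycin and ampicillin were the positive controls.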

[10] = tested on: Bacillus cereus; assay: Antibacterial activity against Bacillus cereus clinical isolate treated for 24 hrs followed by sub-cultivated for 72 hrs by micro dilution method; format: functional; how it was run: as §2
[11] = tested on: Micrococcus flavus; assay: Antibacterial activity against Micrococcus flavus ATCC 10240 treated for 24 hrs followed by sub-cultivated for 72 hrs by micro dilution method; format: functional; how it was run: as §2
[12] = tested on: Listeria monocytogenes; assay: Antibacterial activity against Listeria monocytogenes NCTC 7973 treated for 24 hrs followed by sub-cultivated for 72 hrs by micro dilution method; format: functional; how it was run: as §2
[13] = tested on: Pseudomonas aeruginosa; assay: Antibacterial activity against Pseudomonas aeruginosa ATCC 27853 treated for 24 hrs followed by sub-cultivated for 72 hrs by micro dilution method; format: functional; how it was run: as §2
[14] = tested on: Enterobacter cloacae; assay: Antibacterial activity against Enterobacter cloacae human isolate treated for 24 hrs followed by sub-cultivated for 72 hrs by micro dilution method; format: functional; how it was run: as §2
[15] = tested on: Salmonella typhimurium; assay: Antibacterial activity against Salmonella Typhimurium ATCC 13311 treated for 24 hrs followed by sub-cultivated for 72 hrs by micro dilution method; format: functional, Salmonella enterica subsp. enterica serovar Typhimurium; conditions: Salmonella enterica; how it was run: as §2
[16] = tested on: Escherichia coli; assay: Antibacterial activity against Escherichia coli ATCC 35210 treated for 24 hrs followed by sub-cultivated for 72 hrs by micro dilution method; format: functional; how it was run: as §2
[17] = tested on: Talaromyces funiculosus; assay: Antifungal activity against Penicillium funiculosum ATCC 36839 after 72 hrs by serial dilution method; format: functional; conditions: ATCC 36839, 72 h
How it was run: (§3)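 Modified microdilution MIC. Spores were washed from malt agar cultures with sterile 0.85% saline containing 0.1% Tween 80 and adjusted to about 1.0 × 10^5 per 100 µl well in malt broth. Compounds were dissolved in DMSO (1 mg/ml). Plates incubated 72 h at 28 °C. MIC is the lowest concentration with no visible growth under a binocular microscope. Bifonazole and ketoconazole were the references.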

[18] = tested on: Penicillium ochrochloron; assay: Antifungal activity against Penicillium ochrochloron ATCC 9112 after 72 hrs by serial dilution method; format: functional; conditions: ATCC 9112, 72 h; how it was run: as §3
[19] = tested on: Trichoderma viride; assay: Antifungal activity against Trichoderma viride IAM 5061 after 72 hrs by serial dilution method; format: functional; conditions: IAM 5061, 72 h; how it was run: as §3
[20] = tested on: Aspergillus fumigatus; assay: Antifungal activity against Aspergillus fumigatus human isolate after 72 hrs by serial dilution method; format: functional; how it was run: as §3
[21] = tested on: Aspergillus niger; assay: Antifungal activity against Aspergillus niger ATCC 6275 after 72 hrs by serial dilution method; format: functional; conditions: ATCC 6275, 72 h; how it was run: as §3
[22] = tested on: Aspergillus flavus; assay: Antifungal activity against Aspergillus flavus ATCC 9643 after 72 hrs by serial dilution method; format: functional; conditions: ATCC 9643, 72 h; how it was run: as §3
[23] = tested on: Aspergillus versicolor; assay: Antifungal activity against Aspergillus versicolor ATCC 11730 after 72 hrs by serial dilution method; format: functional; conditions: ATCC 11730, 72 h; how it was run: as §3
[24] = tested on: Fulvia fulva; assay: Antifungal activity against Fulvia fulva after 72 hrs by serial dilution method; format: functional; how it was run: as §3
[25] = tested on: Talaromyces funiculosus; assay: Antifungal activity against Penicillium funiculosum ATCC 36839 treated for 72 hrs followed by sub-cultivated for 5 days by serial dilution method; format: functional
How it was run: (§4)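 MFC obtained after the 72 h, 28 °C malt-broth microdilution (spore inoculum about 1.0 × 10^5 per well, compounds from 1 mg/ml DMSO). 2 µl was serially subcultured into 100 µl broth per well and incubated a further 5 days at 28 °C. MFC is the lowest concentration with no visible growth, taken as 99.5% killing of the original inoculum.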

[26] = tested on: Penicillium ochrochloron; assay: Antifungal activity against Penicillium ochrochloron ATCC 9112 treated for 72 hrs followed by sub-cultivated for 5 days by serial dilution method; format: functional; how it was run: as §4
[27] = tested on: Trichoderma viride; assay: Antifungal activity against Trichoderma viride IAM 5061 treated for 72 hrs followed by sub-cultivated for 5 days by serial dilution method; format: functional; how it was run: as §4
[28] = tested on: Aspergillus fumigatus; assay: Antifungal activity against Aspergillus fumigatus human isolate treated for 72 hrs followed by sub-cultivated for 5 days by serial dilution method; format: functional; how it was run: as §4
[29] = tested on: Aspergillus niger; assay: Antifungal activity against Aspergillus niger ATCC 6275 treated for 72 hrs followed by sub-cultivated for 5 days by serial dilution method; format: functional; how it was run: as §4
[30] = tested on: Aspergillus flavus; assay: Antifungal activity against Aspergillus flavus ATCC 9643 treated for 72 hrs followed by sub-cultivated for 5 days by serial dilution method; format: functional; how it was run: as §4
[31] = tested on: Aspergillus versicolor; assay: Antifungal activity against Aspergillus versicolor ATCC 11730 treated for 72 hrs followed by sub-cultivated for 5 days by serial dilution method; format: functional; how it was run: as §4
[32] = tested on: Fulvia fulva; assay: Antifungal activity against Fulvia fulva treated for 72 hrs followed by sub-cultivated for 5 days by serial dilution method; format: functional; how it was run: as §4

Structure (SMILES)	MIC [1] [µM]	MIC [2] [µM]	MIC [3] [µM]	MIC [4] [µM]	MIC [5] [µM]	MIC [6] [µM]	MIC [7] [µM]	MIC [8] [µM]	MBC [9] [µM]	MBC [10] [µM]	MBC [11] [µM]	MBC [12] [µM]	MBC [13] [µM]	MBC [14] [µM]	MBC [15] [µM]	MBC [16] [µM]	MIC [17] [µM]	MIC [18] [µM]	MIC [19] [µM]	MIC [20] [µM]	other results
COc1cc(Cc2nnc(NC(C)(C)C)o2)c(S(=O)(=O)N(C)C)cc1OC	250 (≈ 99.6 µg/mL)	390 (≈ 155 µg/mL)	250 (≈ 99.6 µg/mL)	250 (≈ 99.6 µg/mL)	390 (≈ 155 µg/mL)	630 (≈ 251 µg/mL)	130 (≈ 51.8 µg/mL)	390 (≈ 155 µg/mL)	500 (≈ 199 µg/mL)	390 (≈ 155 µg/mL)	500 (≈ 199 µg/mL)	390 (≈ 155 µg/mL)	390 (≈ 155 µg/mL)	630 (≈ 251 µg/mL)	250 (≈ 99.6 µg/mL)	390 (≈ 155 µg/mL)	130 (≈ 51.8 µg/mL)	130 (≈ 51.8 µg/mL)	60 (≈ 23.9 µg/mL)	130 (≈ 51.8 µg/mL)	MIC [21]: 250 µM (≈ 99.6 µg/mL); MIC [22]: 130 µM (≈ 51.8 µg/mL); MIC [23]: 130 µM (≈ 51.8 µg/mL); MIC [24]: 250 µM (≈ 99.6 µg/mL); MFC [25]: 250 µM (≈ 99.6 µg/mL); MFC [26]: 380 µM (≈ 151 µg/mL); MFC [27]: 130 µM (≈ 51.8 µg/mL); MFC [28]: 250 µM (≈ 99.6 µg/mL); MFC [29]: 380 µM (≈ 151 µg/mL); MFC [30]: 250 µM (≈ 99.6 µg/mL); MFC [31]: 380 µM (≈ 151 µg/mL); MFC [32]: 250 µM (≈ 99.6 µg/mL)
CCCn1c(Cc2cc(OC)c(OC)cc2S(=O)(=O)N(C)C)n[nH]c1=O	260 (≈ 100 µg/mL)	260 (≈ 100 µg/mL)	650 (≈ 250 µg/mL)	650 (≈ 250 µg/mL)	650 (≈ 250 µg/mL)	650 (≈ 250 µg/mL)	650 (≈ 250 µg/mL)	650 (≈ 250 µg/mL)	390 (≈ 150 µg/mL)	650 (≈ 250 µg/mL)	650 (≈ 250 µg/mL)	780 (≈ 300 µg/mL)	780 (≈ 300 µg/mL)	780 (≈ 300 µg/mL)	650 (≈ 250 µg/mL)	650 (≈ 250 µg/mL)	130 (≈ 50 µg/mL)	130 (≈ 50 µg/mL)	70 (≈ 26.9 µg/mL)	130 (≈ 50 µg/mL)	MIC [21]: 130 µM (≈ 50 µg/mL); MIC [22]: 130 µM (≈ 50 µg/mL); MIC [23]: 130 µM (≈ 50 µg/mL); MIC [24]: 260 µM (≈ 100 µg/mL); MFC [25]: 260 µM (≈ 100 µg/mL); MFC [26]: 390 µM (≈ 150 µg/mL); MFC [27]: 130 µM (≈ 50 µg/mL); MFC [28]: 260 µM (≈ 100 µg/mL); MFC [29]: 260 µM (≈ 100 µg/mL); MFC [30]: 260 µM (≈ 100 µg/mL); MFC [31]: 390 µM (≈ 150 µg/mL); MFC [32]: 260 µM (≈ 100 µg/mL)
